# Results taken from ChEMBL document CHEMBL5058577, “EUbOPEN Chemogenomics Library 2 (Multiplex)” (2022).
# Tested on: U2OS
# Assay: Multiplex assay against U2OS
# Type: toxicity, cell-based
# Conditions: human
# Procedure, shortened: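 Hoechst33342, BioTracker Green Microtubule Cytoskeleton Dye, MitoTracker Red and Annexin V Alexa Fluor 680 were added to live cells at seeding, and imaging on a CQ1 microscope at 37°C and 5% CO2 followed compound addition. Gating by CellPathfinder machine learning separated cells into Hoechst high-intensity objects or normal cells, then normal cells into healthy, pyknosed or fragmented nuclei, then pyknosed cells into mitotic or apoptotic. Per cents of healthy-nucleus cells are reported for the tubulin, mitochondrial-mass and membrane-permeability phenotypes.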
# [1] = 12 h, 1 µM, compound concentration 1 uM, replicate 1
# [2] = 12 h, 1 µM, compound concentration 1 uM, replicate 2
# [3] = 12 h, 10 µM, compound concentration 10 uM, replicate 1
# [4] = 12 h, 10 µM, compound concentration 10 uM, replicate 2
# [5] = 24 h, 1 µM, compound concentration 1 uM, replicate 1
# [6] = 24 h, 1 µM, compound concentration 1 uM, replicate 2
# [7] = 24 h, 10 µM, compound concentration 10 uM, replicate 1
# [8] = 24 h, 10 µM, compound concentration 10 uM, replicate 2
# [9] = 48 h, 1 µM, compound concentration 1 uM, replicate 1
# [10] = 48 h, 1 µM, compound concentration 1 uM, replicate 2
# [11] = 48 h, 10 µM, compound concentration 10 uM, replicate 1
# [12] = 48 h, 10 µM, compound concentration 10 uM, replicate 2
smiles,measurement,setting,value
NCCc1cn(S(=O)(=O)c2c(Cl)nc3sccn23)c2ccccc12.O=C(O)C(=O)O,Population Apoptotic (%),[1],66%
same,Population Fragmented Nuclei (%),[1],30%
same,Population Healthy Nuclei (%),[1],58%
same,Population Hoechst High Intensity Objects (%),[1],1%
same,Population Membrane Permeable-Phenotype (%),[1],9%
same,Population Mitochondria Different-Phenotype (%),[1],6%
same,Population Mitotic Cells (%),[1],33%
same,Population Normal (%),[1],98%
same,Population Pyknosed Nuclei (%),[1],10%
same,Population Tubulin-Different-Phenotype (%),[1],6%
same,Total Cell Count,[1],280
same,Population Apoptotic (%),[2],81%
same,Population Fragmented Nuclei (%),[2],17%
same,Population Healthy Nuclei (%),[2],72%
same,Population Membrane Permeable-Phenotype (%),[2],4%
same,Population Mitochondria Different-Phenotype (%),[2],8%
same,Population Mitotic Cells (%),[2],18%
same,Population Pyknosed Nuclei (%),[2],9%
same,Total Cell Count,[2],116
same,Population Apoptotic (%),[3],71%
same,Population Fragmented Nuclei (%),[3],26%
same,Population Healthy Nuclei (%),[3],42%
same,Population Hoechst High Intensity Objects (%),[3],5%
same,Population Membrane Permeable-Phenotype (%),[3],42%
same,Population Mitochondria Different-Phenotype (%),[3],60%
same,Population Mitotic Cells (%),[3],28%
same,Population Normal (%),[3],94%
same,Population Pyknosed Nuclei (%),[3],30%
same,Population Tubulin-Different-Phenotype (%),[3],59%
same,Total Cell Count,[3],221
same,Population Apoptotic (%),[4],82%
same,Population Fragmented Nuclei (%),[4],20%
same,Population Healthy Nuclei (%),[4],53%
same,Population Hoechst High Intensity Objects (%),[4],4%
same,Population Membrane Permeable-Phenotype (%),[4],30%
same,Population Mitochondria Different-Phenotype (%),[4],71%
same,Population Mitotic Cells (%),[4],17%
same,Population Normal (%),[4],95%
same,Population Pyknosed Nuclei (%),[4],26%
same,Population Tubulin-Different-Phenotype (%),[4],50%
same,Total Cell Count,[4],115
same,Population Apoptotic (%),[5],69%
same,Population Fragmented Nuclei (%),[5],25%
same,Population Healthy Nuclei (%),[5],66%
same,Population Hoechst High Intensity Objects (%),[5],1%
same,Population Membrane Permeable-Phenotype (%),[5],6%
same,Population Mitochondria Different-Phenotype (%),[5],5%
same,Population Mitotic Cells (%),[5],30%
same,Population Normal (%),[5],98%
same,Population Pyknosed Nuclei (%),[5],8%
same,Population Tubulin-Different-Phenotype (%),[5],3%
same,Total Cell Count,[5],326
same,Population Apoptotic (%),[6],78%
same,Population Fragmented Nuclei (%),[6],20%
same,Population Healthy Nuclei (%),[6],70%
same,Population Membrane Permeable-Phenotype (%),[6],9%
same,Population Mitochondria Different-Phenotype (%),[6],7%
same,Population Mitotic Cells (%),[6],21%
same,Population Pyknosed Nuclei (%),[6],9%
same,Population Tubulin-Different-Phenotype (%),[6],7%
same,Total Cell Count,[6],151
same,Population Apoptotic (%),[7],83%
same,Population Fragmented Nuclei (%),[7],29%
same,Population Healthy Nuclei (%),[7],38%
same,Population Hoechst High Intensity Objects (%),[7],6%
same,Population Membrane Permeable-Phenotype (%),[7],26%
same,Population Mitochondria Different-Phenotype (%),[7],63%
same,Population Mitotic Cells (%),[7],16%
same,Population Normal (%),[7],93%
same,Population Pyknosed Nuclei (%),[7],31%
same,Population Tubulin-Different-Phenotype (%),[7],26%
same,Total Cell Count,[7],240
same,Population Apoptotic (%),[8],86%
same,Population Fragmented Nuclei (%),[8],20%
same,Population Healthy Nuclei (%),[8],46%
same,Population Hoechst High Intensity Objects (%),[8],3%
same,Population Mitochondria Different-Phenotype (%),[8],67%
same,Population Mitotic Cells (%),[8],13%
same,Population Normal (%),[8],96%
same,Population Pyknosed Nuclei (%),[8],33%
same,Population Tubulin-Different-Phenotype (%),[8],38%
same,Total Cell Count,[8],116
same,Population Apoptotic (%),[9],81%
same,Population Fragmented Nuclei (%),[9],21%
same,Population Healthy Nuclei (%),[9],70%
same,Population Hoechst High Intensity Objects (%),[9],1%
same,Population Membrane Permeable-Phenotype (%),[9],5%
same,Population Mitochondria Different-Phenotype (%),[9],4%
same,Population Mitotic Cells (%),[9],18%
same,Population Normal (%),[9],98%
same,Population Pyknosed Nuclei (%),[9],8%
same,Population Tubulin-Different-Phenotype (%),[9],2%
same,Total Cell Count,[9],454
same,Population Apoptotic (%),[10],85%
same,Population Healthy Nuclei (%),[10],66%
same,Population Hoechst High Intensity Objects (%),[10],6%
same,Population Membrane Permeable-Phenotype (%),[10],10%
same,Population Mitochondria Different-Phenotype (%),[10],7%
same,Population Mitotic Cells (%),[10],14%
same,Population Normal (%),[10],93%
same,Population Pyknosed Nuclei (%),[10],12%
same,Population Tubulin-Different-Phenotype (%),[10],7%
same,Total Cell Count,[10],182
same,Population Apoptotic (%),[11],92%
same,Population Fragmented Nuclei (%),[11],37%
same,Population Healthy Nuclei (%),[11],27%
same,Population Hoechst High Intensity Objects (%),[11],7%
same,Population Membrane Permeable-Phenotype (%),[11],25%
same,Population Mitochondria Different-Phenotype (%),[11],56%
same,Population Mitotic Cells (%),[11],7%
same,Population Normal (%),[11],92%
same,Population Pyknosed Nuclei (%),[11],35%
same,Population Tubulin-Different-Phenotype (%),[11],25%
same,Total Cell Count,[11],241
same,Population Fragmented Nuclei (%),[12],29%
same,Population Healthy Nuclei (%),[12],34%
same,Population Membrane Permeable-Phenotype (%),[12],42%
same,Population Mitochondria Different-Phenotype (%),[12],65%
same,Population Tubulin-Different-Phenotype (%),[12],42%
same,Total Cell Count,[12],127
